# Screening results from PubChem BioAssay.
# This is a sample that favours compounds with a hit; in the whole collection about 1.2% have one here.
# Tn7 DDE FP = inhibitors of Tn7 peptide binding to fibrin DD(E), primary screen, biochemical, fluorescence polarization, human fibrin, Tn7 probe; AID 720508, 2013; FP displacement of FITC-Tn7 peptide from fibrin DD(E); 0% = median of compound wells per plate; 0.13% of 370,000 active; inhibition, % at 8.3 µM;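 active = inhibition above the mean of compounds falling within the control limits plus 3 SD of them, cut at about 14% in these data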;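 note: 0% = plate median of compound wells and 100% = 10 µM Aha-Tn7 peptide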
# Target sequence (P02675 whole entry, looked up): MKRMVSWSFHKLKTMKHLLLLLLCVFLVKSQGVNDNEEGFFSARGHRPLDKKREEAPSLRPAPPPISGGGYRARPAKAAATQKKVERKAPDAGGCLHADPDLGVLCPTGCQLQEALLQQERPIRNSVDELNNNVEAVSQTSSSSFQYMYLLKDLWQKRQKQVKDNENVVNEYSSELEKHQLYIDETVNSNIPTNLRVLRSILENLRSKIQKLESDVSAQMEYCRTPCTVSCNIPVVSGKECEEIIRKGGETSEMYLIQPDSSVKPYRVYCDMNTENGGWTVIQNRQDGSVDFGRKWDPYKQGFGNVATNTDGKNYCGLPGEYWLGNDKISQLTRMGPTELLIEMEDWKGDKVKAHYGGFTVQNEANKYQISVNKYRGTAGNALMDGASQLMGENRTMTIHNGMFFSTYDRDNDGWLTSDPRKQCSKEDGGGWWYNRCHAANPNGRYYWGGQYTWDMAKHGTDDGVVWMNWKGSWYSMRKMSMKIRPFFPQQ
#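 Assay system: Human clot-derived fibrin DD(E) complex | Buffer or medium: Tris/NaCl/CaCl2 buffer, pH 7.8 | Repeats: One replicate per compound | Benchmarks: Aha-Tn7 high control | Measure: % inhibition scaled between sample-field median and high-control FP | Schedule: 10 min plus 3 h, room temperature | Signal: Fluorescence polarization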
# CRFR2-BP ag = agonists of CRF-BP/CRF-R2 complex, primary screen, cell-based, HEK293, calcium dye fluorescence, uHTS. CRF-binding protein / CRF receptor 2 complex (human). activation, % at 13.2 µM. 0.46% of 350,000 active. calcium dye fluorescence (FLIPR); percent of saturating CRF peptide response;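 active = activation of at least 50%, plus an integration ratio under a set limit after plate pattern correction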;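 note: plate controls were neutral control wells without compound for no effect and CRF at EC100 for full effect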
# Tn6 DDE FP = inhibitors of Tn6 peptide binding to fibrin DD(E), primary screen, biochemical, fluorescence polarization, human fibrin, Tn6 probe. Fibrinogen beta chain (Homo sapiens), P02675. Fibrin DD(E) TRITC-Tn6 fluorescence polarization displacement. inhibition, % at 8.3 µM. 0.21% of 370,000 active. AID 720509, 2013;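 active = inhibition above a per-campaign cutoff: mean of compounds within control limits plus 3 SD, cut at about 15% in these data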;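 note: 0% = median of all compound wells on the plate and 100% = blocking peptide control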
# CRFR2-BP antag = antagonists of CRF-BP/CRF-R2 complex, primary screen, cell-based, HEK293, calcium dye fluorescence, uHTS | 0.59% of 350,000 active | CRF-induced calcium fluorescence | inhibition, % at 11.8 µM | AID 588475, 2011;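 active = inhibition of the ligand-induced calcium signal above about 50% at the single tested concentration, limit read from the data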
# Numbers without * were called inactive; . = no result given.
SMILES,Tn7 DDE FP,CRFR2-BP ag,Tn6 DDE FP,CRFR2-BP antag
CCCSc1nc(C)c2cc(C)cc(C)c2n1,-2,-1,7,-13
CN(C)C(=O)c1cccc(COc2ccc(N3C(N)=NC(N)=NC3(C)C)cc2Cl)c1,1,-1,3,-16
O=C(OC12CCCN(C1)/C(=C/c1cccc(Cl)c1)C2)c1cccc(F)c1 (stereo not drawn),2,.,-3,.
Cc1[nH]c(=O)[nH]c(=O)c1S(=O)(=O)N1CCCC(C(=O)N2CCN(c3ccccc3Cl)CC2)C1 (stereo not drawn),.,-3,.,74*
CCc1nc2c(OCc3ccccc3C(=O)OC)cccn2c1N(C)C(=O)Nc1ccccc1OC,-3,.,2,.
O=C(NC(=S)NCCc1ccccn1)c1ccco1,2,15,-6,53*
O=C(NC1CC1)C1CCCN1C(=O)NC1CCCCC1 (stereo not drawn),-7,-2,-2,5
Cc1noc(C)c1CSCc1ccc(Cl)cc1,-7,-3,-10,76*
COc1cc2oc(=O)cc(-c3ccc(-c4ccc(CO)cc4)cc3)c2c(OC)c1OC,0,0,1,0
CCCCN(C(=O)c1c(CC)noc1C)c1c(N)n(CCC)c(=O)[nH]c1=O,10,1,2,8
CC(=O)c1cc(F)c(N2CCN(C(=O)C(C)(C)C)CC2)cc1C,4,-5,-3,74*
COc1ccc(C(CNC(=O)c2oc3ccc(OC)cc3c2C)N2CCCC2)cc1 (stereo not drawn),0,3,-3,-4
Cc1ccnc(N/C=C(\C#N)c2nc(-c3cccc(Br)c3)cs2)c1,0,237*,0,-250
CCN(CC)C(=O)Cn1c(=O)c2ccccc2n2c(=S)sc(-c3cccc(C)c3)c12,2,55*,-1,-123
COc1ccc2nc(SCCOC(=O)Nc3ccc(Cl)cc3)nc(C)c2c1,-6,0,-2,-28
COC(=O)[C@]12C[C@H](CC(=O)NCCCN3CCCC3=O)C(=O)N(Cc3ccc(Cl)cc3Cl)C1=C[C@H](COCc1ccccc1)O[C@@H]2C,0,.,-3,.
O=S(=O)(c1ccc(CN2CCOCCOCCN(Cc3ccc(S(=O)(=O)C(F)(F)F)cc3)CCOCC2)cc1)C(F)(F)F,-11,.,-3,.
COc1ccc(-n2cccc2/C=C2\C(=N)N3N=C(c4ccco4)SC3=NC2=O)cc1,2,-1,-1,52*
CCN(C(=O)Cn1cnc2c1c(=O)n(C)c(=O)n2C)C1CCS(=O)(=O)C1 (stereo not drawn),1,-1,1,0
NNC(=O)c1oc2ccccc2c1-n1cccc1,-10,-6,4,-6
CCCCCCCCN1C(=O)[C@@H](CC(=O)N2CCN(C(=O)OCC)CC2)C[C@@]2(C(=O)OC)C1=C[C@H](COCc1ccccc1)O[C@@H]2C,-5,.,1,.
COc1ccc(C2Nc3ccccc3C(=O)N2Cc2ccc(C)o2)cc1COc1c(C)cccc1C (stereo not drawn),1,.,-12,.
CCOC(=O)C1=CCN(S(=O)(=O)c2ccc(Br)cc2)C1c1cccc(Br)c1 (stereo not drawn),8,.,-2,.
COC(=O)/C=C1/S/C(=N/NC(=O)c2ccccc2OC)NC1=O,-6,0,-13,13
O=C(NCC1CCCO1)C1CCCN1C(=O)NC1CCCCC1 (stereo not drawn),-4,-4,-2,53*
SMILES,Tn7 DDE FP,CRFR2-BP ag,Tn6 DDE FP,CRFR2-BP antag
O=C(C[C@H]1C[C@H](C(=O)N2CCCCC2)[C@@]2(CCc3ccccc3)c3[nH]c4ccc(Cl)cc4c3CCN2C1=O)NCCN1CCOCC1,.,57*,.,-3
Oc1c(Cl)cc(Cl)cc1/C=C/c1ccc2cccc(O)c2n1,-4,87*,-1,-102
CCOc1ccc(NS(=O)(=O)c2ccc(NC(=O)[C@@H]3CCCC[C@@H]3C(=O)O)cc2)cc1,8,189*,0,-225
COc1ccc(-c2noc(C(=O)NCc3ccccc3Cl)n2)cc1OC,3,0,-6,35
Cc1ccc(S(=O)(=O)N(CC(=O)N=Nc2c(O)[nH]c3ccccc23)c2ccc(C)c(C)c2)cc1,-5,1,-2,67*
O=C(O)c1cccc(N/C(=N\S(=O)(=O)c2ccccc2)c2ccccc2)c1,3,10,0,84*
CC(/C=C1\SC(=S)N(NS(=O)(=O)c2ccc(C)cc2)C1=O)=C\c1ccccc1,5,-2,1,-9
CCC1OC(=O)C(C)C(OC2C[C@@](C)(OC)C(O)C(C)O2)C(C)C(O[C@@H]2OC(C)CC(N(C)C)C2O)[C@](C)(O)CC(C)C(=NOCOCCOC)C(C)C(O)[C@]1(C)O (stereo partly drawn),-1,-1,5,89*
COc1ccc(CNC(=O)CN(C)S(=O)(=O)c2ccc3c(c2)n(C)c(=O)c(=O)n3C)cc1,-3,-1,3,69*
COc1ccc(C(=O)Nc2cc(=O)n(C)c(=O)n2C)cc1,4,0,-4,104*
CCCC(=O)Nc1ccc(-c2nc3cc(C)c(C)cc3o2)c(O)c1,-1,3,-1,75*
COc1ccc(-c2cccc3[nH]c4c(c23)CCN2C(=O)[C@H]3[C@H](C)ON(C)[C@H]3C[C@@H]42)cc1,-10,.,1,.
Cc1cccc(NC(=O)CSc2nc3[nH]ncc3c(=O)[nH]2)c1C,3,3,0,51*
O=C(O)CCNc1nc(-c2ccccc2)c2cc(Br)ccc2n1,10,96*,-1,-25
CCOC(=O)/C(C#N)=C\c1ccc2c(c1)OCO2,-9,-1,-5,110*
Nc1nnnn1/N=C/c1cc(Cl)ccc1O,4,34,5,-17
CS(=O)(=O)Nc1ccccc1C(=O)NCc1ccccc1Cl,-1,2,-4,61*
CC(=O)Nc1sc2c(c1-c1nc3ccccc3s1)CCN(C(C)C)CC2,7,.,3,.
O=C(Nc1ccccc1C(=O)Nc1ccccc1C(=O)O)c1ccccc1,1,0,4,53*
CCOc1ccc(C(=O)NCC(c2cccs2)N2CCOCC2)cc1 (stereo not drawn),-3,1,-1,-6
Cc1ccc(NC(=S)NNc2ncc(C(F)(F)F)cc2Cl)cc1,-4,12,-12,7
CC1CN(S(=O)(=O)c2ccc(C(=O)N3CCc4ccccc43)cc2)CC(C)O1 (stereo not drawn),-11,0,-5,110*
CC(=O)Nc1ccc(S(=O)(=O)NCC(=O)N2CCN(S(=O)(=O)c3cccs3)CC2)cc1,-3,0,1,-5
COc1ccc(NC(=O)NC(C)(C(F)(F)F)C(F)(F)F)cc1,-3,2,2,2
CC(C)(C)c1ccc(-c2cn(C[C@H](Cc3ccccc3)n3c(=O)c4ccccc4n3Cc3ccco3)nn2)cc1,-3,.,-11,.
O=C1C=CC(=O)c2c(O)c(N3CCN(CCOCCO)CC3)c(Br)c(O)c21,2,3,31*,1
COc1cccc2cc(-c3nc4ccccc4[nH]3)c(=O)oc12,-3,-1,3,0
